Data on twelve compounds can be found in ChEMBL document CHEMBL1148577, “Discovery of benzylidenebenzofuran-3(2H)-one (aurones) as inhibitors of tyrosinase derived from human melanocytes” (J Med Chem, 2006).

Molecules are shown by their SMILES.

Data set [1] deals with T1, Tyrosinase (Homo sapiens) (UniProt P14679).
T1 sequence (whole entry): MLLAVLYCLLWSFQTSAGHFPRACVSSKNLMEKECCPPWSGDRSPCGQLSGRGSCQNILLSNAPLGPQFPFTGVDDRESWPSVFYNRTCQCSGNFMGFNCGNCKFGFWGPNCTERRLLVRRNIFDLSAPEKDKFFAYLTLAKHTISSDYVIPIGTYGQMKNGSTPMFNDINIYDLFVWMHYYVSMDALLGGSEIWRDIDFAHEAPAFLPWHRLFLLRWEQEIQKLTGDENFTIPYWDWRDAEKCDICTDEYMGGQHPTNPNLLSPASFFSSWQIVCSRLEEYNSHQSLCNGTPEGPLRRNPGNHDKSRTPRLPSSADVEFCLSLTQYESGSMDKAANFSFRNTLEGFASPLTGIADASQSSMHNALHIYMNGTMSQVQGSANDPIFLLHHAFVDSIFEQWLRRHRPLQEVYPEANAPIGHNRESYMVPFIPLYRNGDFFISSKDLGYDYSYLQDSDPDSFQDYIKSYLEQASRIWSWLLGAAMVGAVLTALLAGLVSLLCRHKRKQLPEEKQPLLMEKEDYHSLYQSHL
In words: Inhibition of tyrosinase in human melanocytes at 0.1 mM. It is filed as cell-based.

For data set [2], the target named is T1, Tyrosinase (Homo sapiens). The experiment in a line: Inhibition of tyrosinase in human black skin melanocytes at 0.1 mM. It is filed as cell-based.
Data set [3] deals with T1, Tyrosinase (Homo sapiens). The experiment in a line: Inhibition of tyrosinase in human white skin melanocytes at 0.1 mM. It is filed as cell-based.
Data set [4] has as its target T1, Tyrosinase (Homo sapiens). In words: Inhibition of tyrosinase in human white skin melanocytes at 0.01 mM. It is filed as cell-based.
In data set [5] the target is T2, Tyrosinase (Homo sapiens, UniProt P14679).
T2 sequence (P14679 whole entry): T1 sequence (whole entry)
The experiment in a line: Inhibitory activity against tyrosinase in human melanocytes. It is filed as cell-based.

Data set [6] concerns the target T1, Tyrosinase (Homo sapiens). The experiment in a line: Inhibition of tyrosinase in human dark skin melanocytes at 0.1 mM. It is filed as cell-based.
For data set [7], the system named is Rattus norvegicus. The experiment in a line: Oral toxicity in rats administered at 5 g/kg, po. It is filed as organism-based. The note with it: in vivo, 5000 mg/kg. Put shortly:
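Acute oral toxicity following OECD 423 acute toxic class method in six female rats. Single dose of 5 g/kg test preparation (10% in xanthane gel). Six female controls received distilled water 2000 mg/kg. Daily observation for 14 days for mortality and signs of toxicity. GHS classification.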

Data set [8] addresses T1, Tyrosinase (Homo sapiens). The experiment in a line: Inhibition of tyrosinase in human black skin melanocytes at 0.01 mM. It is filed as cell-based.
The target in data set [9] is T1, Tyrosinase (Homo sapiens). The experiment in a line: Inhibition of tyrosinase in human dark skin melanocytes at 0.01 mM. It is filed as cell-based.

Consider `O=C1/C(=C/c2ccc(O)cc2)Oc2ccccc21`, for which, in data set [1], the inhibition (in general, the share of the control response that was lost under treatment) turned out to be 39%.
For `O=C1/C(=C/c2ccccc2)Oc2cc(O)cc(O)c21`, the inhibition in data set [1] came out at 3%.
The compound `O=C1/C(=C/c2ccccc2)Oc2cc(O)ccc21` yielded an inhibition in data set [1] of 0%.
`CCCc1ccc(/C=C2\Oc3cc(O)cc(O)c3C2=O)cc1` registered an inhibition in data set [1] of 5%.
The same measure, in the same setting: to `O=C1/C(=C/c2ccccc2O)Oc2cc(O)cc(O)c21` belongs 4%.
As to `CC(C)(C)c1ccc(/C=C2\Oc3cc(O)cc(O)c3C2=O)cc1`, in [1], the inhibition came to 0%.
The same measure, in the same setting: to `CCc1ccc(/C=C2\Oc3cc(O)ccc3C2=O)cc1` belongs 0%.
Consider `O=C1/C(=C/c2ccc(O)cc2)Oc2cc(O)cc(O)c21`, for which the inhibition in data set [2] stood at 66%; in data set [3], 75%; in data set [4] it was 38%; in data set [6], 67%; in data set [8], 39%; in data set [1], 75%. The inhibition in [9] came out at 32%. Half-maximal inhibition in data set [5] (IC50) was put at 38 µM. Besides, the Activity result in data set [7] is listed as “Non-toxic”.
`COc1cc(/C=C2\Oc3cc(O)cc(O)c3C2=O)ccc1O` returned an inhibition in data set [1] of 4%.
Consider `CCOc1ccc(/C=C2\Oc3cc(O)cc(O)c3C2=O)cc1`, for which the inhibition in data set [1] is 5%.
On the same count and under the same terms, to `CCc1ccccc1/C=C1\Oc2cc(O)cc(O)c2C1=O` belongs 0%.
Still for that read-out and setting: with `COc1ccc(/C=C2\Oc3cc(O)cc(O)c3C2=O)cc1` the figure was 11%.
